This is one part of a sample in which hits are shown more often than they occur.
Fibroblast inh: antiproliferative effect on LL 47 fibroblasts – human, LL 47 cells, CellTiter-Glo luminescence, primary screen; viability, % at 10 µM; 85,000 compounds, 1.1% hits; LL 47 human lung fibroblast viability, ATP luminescence; stronger effect = lower value;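 active = viability at or below 50% in the single dose screen; inactive = viability above 50%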;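 note: compound exposure lasted 72 h before the ATP readout; 100% = median luminescence of untreated cell-only wells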
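Times – overnight cell rest, 72 h compound treatment at 37 °C · Test system – human lung fibroblast line LL 47, low passage · Amount – 1,150 cells in each well · Controls – cell-only wells, no compound · Doses – 0.1% DMSO in all compound wells · Measured by – CellTiter-Glo luminescence · Buffer or medium – IMEM plus 15% FBS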
HUVEC inhibit: inhibitors of HUVEC proliferation, primary screen, cell-based, 384-well; CellTiter-Glo luminescence, 72 h; stronger effect = lower value; viability, % at 10 µM (by protocol); 86,000 compounds, 1.1% hits; AID 648, 2007;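 active = viability at or below 30%; inactive = viability above 30%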;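 note: 100% = median luminescence of DMSO-only cell control wells on each plate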
HCT116 PTEN-null: growth suppression of PTEN-null HCT116, primary screen, cell-based, CellTiter-Glo. 140,000 compounds, 1.2% hits. HCT116 PTEN-null viability, 60 h; stronger effect = lower value. viability, % at 10 µM. AID 827, 2007;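 active = viability at or below a set limit, 4 SD under the median of all tested compounds, cut at about 3.7% in these data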;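 note: PTEN knockout HCT116 line with beta catenin targeted HCT116 as companion control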
H69AR growth 86K: proliferation blockers of H69AR lung cancer cells, primary screen, cell-based, human, 86K library | viability, % at 10 µM | 85,000 compounds, 6% hits | H69AR lung tumor viability, ATP luminescence, 72 h; stronger effect = lower value | AID 598, 2007;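 active = viability at or below 40%; inactive = viability above 40%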;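 note: multidrug resistant small cell line overexpressing MRP-1 efflux transporter; 100% = mean luminescence of untreated control wells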
bCat KO growth: primary screen for growth suppressors in beta-catenin knockout HCT116 cells (colon tumor, human) | AID 818, 2007 | 140,000 compounds, 1.5% hits | viability, % at 10 µM | HCT116 beta-catenin knockout viability, CellTiter-Glo, 60 h; stronger effect = lower value;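 active = viability at or under a set limit, the compound median less 4 SD, cut at about 6% in these data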;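 note: 0% = Hyamine 1622 control at 20 µM and 100% = untreated cell control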
The depositor's hits bear a star; . = no result shown.

SMILES	Fibroblast inh	HUVEC inhibit	HCT116 PTEN-null	H69AR growth 86K	bCat KO growth
CC1(C)Cc2c(C#N)c(OCC(=O)c3ccc(Cl)cc3)nc(-c3ccoc3)c2CO1	39*	76	76	50	64
CCSc1nc2sc3c(c2c(=O)[nH]1)CCCC3	94	84	96	80	97
Cc1ccc(NC(=O)c2ccc(NCCN)c([N+](=O)[O-])c2)cc1Cl	.	.	4	.	3.4*
CN(CC1CCCO1)S(=O)(=O)c1ccc(C(=O)Nc2nc(-c3ccccn3)cs2)cc1 (stereo not drawn)	42*	45	8	55	3.9*
COc1ccc2c(c1)c1ncnc(N3CCN(Cc4ccc5c(c4)OCO5)CC3)c1n2C	91	64	17	28*	13
CC(NC(=O)/C(=C/c1cccc([N+](=O)[O-])c1)NC(=O)c1ccco1)C(=O)O (stereo not drawn)	.	.	92	.	98
CC(Cc1cccs1)NC(=O)Nc1ccc(Cl)c(Cl)c1 (stereo not drawn)	106	56	25	26*	37
O=C(Nc1ccccc1NC(=O)NC1CCCCC1)NC1CCCCC1	51	3.6*	4	0.6*	26
Cc1ccccc1Cn1cc(NC(=O)c2nn(C)cc2Cl)cn1	.	.	91	.	92
COc1ccc2cc3cc(C(=O)Nc4cc(OC)c(OC)c(OC)c4)oc3nc2c1	104	76	62	87	86
O=C(C1CCCCC1)N1CCC(c2nc3c(nnn3Cc3ccccc3Cl)c(=O)[nH]2)CC1	89	64	.	39*	.
Cc1ccc(C(CC(=O)c2ccco2)SCCO)cc1 (stereo not drawn)	.	.	5	.	5.5*
O=C1/C(=C\c2ccc3ccccc3c2)CCCc2ccccc21	64	64	18	17*	19
O=C(NNC(=O)c1ccc(SCC2CCCO2)c([N+](=O)[O-])c1)c1ccc(Cl)c([N+](=O)[O-])c1 (stereo not drawn)	63	64	82	6.1*	77
CSc1nc(SCC(=O)NC(c2ccccc2)c2ccccc2)c2c3c(sc2n1)CN(C)CC3	48*	31	33	12*	70
COC1=C(N)C(=O)c2nc(-c3nc(C(=O)O)c(C)c(-c4ccc(OC)c(OC)c4O)c3N)ccc2C1=O	.	.	2.0*	.	2.3*
Cc1cc(C)c(C#N)c(Sc2ccc(N)cc2)n1	.	.	99	.	90
Cc1nnc2sc(-c3ccc(NC(=O)c4ccc(-c5ccc(Br)cc5)o4)cc3)nn12	67	72	.	21*	.
O=C(O)c1cccc(Nc2nc(N3CCOCC3)nc(N3CCOCC3)n2)c1	107	94	107	89	105
O=C(Nc1nnc(SCc2ccc(F)cc2)s1)C1CC(=O)N(Cc2ccccc2)C1 (stereo not drawn)	.	.	93	.	82
Brc1ccc(OCc2nc(-c3ccccn3)n[nH]2)cc1	75	41	45	53	38
COC(=O)/C(=C1/Oc2cc(C)oc(=O)c2S1)C(F)(F)F	.	.	3.2*	.	3.6*
COc1ccc(-n2cccc2/C=C/[N+](=O)[O-])cc1	.	.	2.8*	.	2.2*
COc1cccc(C(=O)Oc2cc3c4c(c2)C(C)=CC(C)(C)N4C(=O)C3=O)c1	.	.	13	.	7
CCN(CC)S(=O)(=O)c1ccc(N/N=C/c2ccc(O)cc2O)nc1	.	.	14	.	12
SMILES	Fibroblast inh	HUVEC inhibit	HCT116 PTEN-null	H69AR growth 86K	bCat KO growth
CSc1nc(C2CC2)cc(-c2cccs2)c1C#N	32*	30*	28	8.6*	34
O=C(Cn1cc([N+](=O)[O-])cn1)NCc1cc2ccccc2[nH]1	.	.	87	.	96
Cc1nn(-c2ccccn2)c2c1-c1nc(N3CCOCC3)ncc1CC2	93	63	68	10*	79
COC(=O)c1cc(OC)c(OC)cc1NC(=S)N1CCN(C/C=C/c2ccccc2)CC1	.	.	84	.	81
CCCCCNc1nc(N2CCCC2)c2c(c1C#N)CCN(C)C2	39*	4.9*	54	2.1*	56
COc1ccc(C(=O)Nc2ccc(NC(=O)c3cccs3)cc2)cc1Cl	.	.	99	.	87
O=C(COC(=O)Cc1ccc(S(=O)(=O)N2CCCCC2)s1)Nc1ccc2c(c1)OCO2	103	92	101	25*	102
O=C(c1c[nH]c(C(=O)C(Cl)(Cl)Cl)c1)c1ccccc1Cl	62	81	31	23*	9
COc1cc2[nH]c3c(Cl)ncnc3c2cc1OC	.	.	79	.	79
Cc1ccc(NC(=O)CS(=O)CC(=O)Nc2ccc3c(c2)OCO3)cc1Cl (stereo not drawn)	102	93	100	90	109
CC(Oc1ccc(Cl)cc1Cl)c1nc(-c2ccc(NC(=O)c3cccnc3)cc2)no1 (stereo not drawn)	87	72	11	6.3*	15
CN1CCN(c2nc(Nc3cccc(C(F)(F)F)c3)nc(N3CCOCC3)n2)CC1	.	9.8*	55	53	50
Brc1ccc(CSc2nnc(-c3ccccn3)n2Cc2ccco2)cc1	49*	52	10	21*	11
Cc1ccc(C(C)C)cc1OCCCCN1CCCC1	.	.	84	.	85
Cc1ccc(O)c(-c2cc(-c3ccccc3C)[nH]n2)c1	62	35	20	0.5*	14
Cc1cc(C)c(C)c(S(=O)(=O)N2CCN(C(=O)c3cc(=O)[nH]c4ccccc34)CC2)c1C	92	65	34	12*	40
COc1ccc(Cn2c(-c3ccco3)nc3oc4cc(OC)ccc4c(=O)c3c2=O)cc1	98	73	33	20*	45
Nc1nnnn1/N=C/c1cc(Cl)cc(Cl)c1OCc1ccc(Cl)cc1Cl	91	89	4	22*	3.2*
CC1CN(C(=O)c2ccccc2)c2ccccc2NC1=O (stereo not drawn)	.	.	103	.	94
O=C(NCCc1ccccn1)C(F)(F)C(F)(F)C(F)(F)C(F)(F)C(F)(F)C(F)(F)C(F)(F)C(F)F	.	.	100	.	96
O=C(Oc1cccc2cccnc12)c1ccc2c(c1)OCCO2	3.2*	100	2.5*	29*	4.8*
Cc1ccc(-c2nc3ccccc3[nH]2)cc1NC(=O)c1ccc2c(c1)OCO2	.	.	77	.	76
N=c1n(Cc2ccccc2)c2ccccc2n1Cc1ccccc1	.	.	38	.	27
CCOC(=O)c1c(C)oc2c1c(C=NCc1ccccn1)c(O)c1ccccc12	92	48	5	27*	18
COc1cc(C(C[N+](=O)[O-])c2c(-c3ccccc3)cc3ccccn23)cc(OC)c1OC (stereo not drawn)	34*	64	35	11*	56
CCN(CCCNC(=O)C1CCC(=O)N1C(C)C)c1cccc(C)c1 (stereo not drawn)	97	94	96	94	105
COC(=O)C(Cc1c[nH]c2ccccc12)NC(=O)c1cc(-c2ccc(OC)c(OC)c2)oc1C (stereo not drawn)	.	.	77	.	84
